Data set [1] can be described thus: Oral bioavailability in Swiss albino mouse at 25 mg/kg by LCMS/MS analysis. It is filed as ADME, organism-based. Particulars: in vivo. Put shortly:
(§1)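 Male Swiss Albino mice. Single intravenous dose of 1 mg/kg, or single oral dose of 12.5 or 25 mg/kg. Plasma parameters were derived for each route: CL, Vdss, t1/2, AUClast and C0 after iv; Cmax, Tmax and AUClast after oral. Oral bioavailability F (%) was taken from the oral and iv exposures.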

A short description of data set [2]: AUC (last) in Swiss albino mouse at 1 mg/kg, iv by LCMS/MS analysis. Particulars: in vivo. In kind it is ADME, organism-based. Further details: dose 1 mg/kg, time 0 - last, route intravenous. Put shortly:
as §1

Data set [3] can be described thus: Initial plasma concentration in Swiss albino mouse at 1 mg/kg, iv by LCMS/MS analysis. In kind it is ADME, organism-based. Put shortly:
as §1

A short description of data set [4]: Cmax in Swiss albino mouse at 25 mg/kg, po by LCMS/MS analysis. In kind it is ADME, organism-based. Particulars: in vivo. The arrangement: dose 25 mg/kg, route oral. Put shortly:
as §1

A short description of data set [5]: AUC (last) in Swiss albino mouse at 25 mg/kg, po by LCMS/MS analysis. It is filed as ADME, organism-based. Further details: dose 25 mg/kg, route oral, time 0 - last. Particulars: in vivo. Put shortly:
as §1

Data set [6] can be described thus: Volume of distribution at steady state in Swiss albino mouse at 1 mg/kg, iv by LCMS/MS analysis. As to conditions: in vivo, read-out: Vdss. In kind it is ADME, organism-based. Put shortly:
as §1

Data set [7] in a line: Half life in Swiss albino mouse at 1 mg/kg, iv by LCMS/MS analysis. In kind it is ADME, organism-based. As to conditions: in vivo. Put shortly:
as §1

Data set [8] can be described thus: Tmax in Swiss albino mouse at 25 mg/kg, po by LCMS/MS analysis. It is filed as ADME, organism-based. As to conditions: in vivo. Put shortly: as §1
Data set [9] in a line: Clearance in Swiss albino mouse at 1 mg/kg, iv by LCMS/MS analysis. It is filed as ADME, organism-based. Particulars: in vivo. Put shortly:
as §1

Data set [10] is described as follows: Stability in 0.1 M HCl at pH 1 at 20 degC. In kind it is physicochemical. Particulars: buffer.
Data set [11] can be described thus: Metabolic stability in human liver microsomes assessed as parent compound remaining at 1 uM after 30 mins by LC-MS/MS analysis. It is filed as ADME. Particulars: read-out: Stability.
Data set [12] in a line: Metabolic stability in hamster liver microsomes assessed as parent compound remaining at 1 uM after 30 mins by LC-MS/MS analysis. In kind it is ADME. Particulars: cricetinae, read-out: Stability.
Data set [13] is described as follows: Metabolic stability in CD1 mouse liver microsomes assessed as parent compound remaining at 1 uM after 30 mins by LC-MS/MS analysis. It is filed as ADME. As to conditions: read-out: Stability.
Data set [14] in a line: Metabolic stability in hamster liver microsomes assessed as parent compound remaining at 1 uM after 1 hr by LC-MS/MS analysis. It is filed as ADME. Particulars: cricetinae, read-out: Stability.
Data set [15] in a line: AUC (last) in Swiss albino mouse at 12.5 mg/kg, po by LCMS/MS analysis. It is filed as ADME, organism-based. Further details: dose 12.5 mg/kg, route oral, time 0 - last. As to conditions: in vivo. Put shortly: as §1
Data set [16] in a line: Oral bioavailability in Swiss albino mouse at 12.5 mg/kg by LCMS/MS analysis. It is filed as ADME, organism-based. As to conditions: in vivo. Put shortly: as §1
Data set [17] is described as follows: Tmax in Swiss albino mouse at 12.5 mg/kg, po by LCMS/MS analysis. As to conditions: in vivo. It is filed as ADME, organism-based. Put shortly: as §1
Data set [18] in a line: Cmax in Swiss albino mouse at 12.5 mg/kg, po by LCMS/MS analysis. As to conditions: in vivo. It is filed as ADME, organism-based. Further details: dose 12.5 mg/kg, route oral. Put shortly:
as §1

A short description of data set [19]: Metabolic stability in CD1 mouse liver microsomes assessed as parent compound remaining at 1 uM after 1 hr by LC-MS/MS analysis. In kind it is ADME. Particulars: read-out: Stability.
Data set [20] is described as follows: Metabolic stability in human liver microsomes assessed as parent compound remaining at 1 uM after 1 hr by LC-MS/MS analysis. It is filed as ADME. As to conditions: read-out: Stability.

Nine compounds from ChEMBL document CHEMBL3784956, “Repositioning Antitubercular 6-Nitro-2,3-dihydroimidazo[2,1-b][1,3]oxazoles for Neglected Tropical Diseases: Structure-Activity Studies on a Preclinical Candidate for Visceral Leishmaniasis” (J Med Chem, 2016) can be followed below.

On to `CC1(COc2ccc(OC(F)(F)F)cc2)Cn2cc([N+](=O)[O-])nc2O1` (racemic), for which the bioavailability in data set [1] is 79%. The AUC(0-t) in data set [2] was found to be 1690 ng·h/mL; in data set [5], 33500 ng·h/mL. The C0 in [3] turned out to be 880 ng/mL. Besides, in data set [4], the Cmax turned out to be 4100 ng/mL. The Vd in data set [6] worked out at 1.7 L/kg. The half-life in data set [7] is 2.2 h. For the same compound, in data set [8], the Tmax was 4 h. Further, in [9], the clearance is 9.5 mL/min/kg.

In [1], `CC1(COc2ccc(-c3ccc(OC(F)(F)F)cc3)cc2)Cn2cc([N+](=O)[O-])nc2O1` (stereo not given) displayed a bioavailability of 18%. Further, the figures for the AUC(0-t) in [2] and in data set [5] were 2130 ng·h/mL and 9810 ng·h/mL, respectively. The same compound came in with a C0 in data set [3] of 340 ng/mL. The same compound yielded a Cmax in data set [4] of 290 ng/mL. In addition, in [6], the Vd turned out to be 5.7 L/kg. Moreover, in [7], the half-life was 11 h. The Tmax in data set [8] came to 6 h. This compound yielded a clearance in [9] of 7.6 mL/min/kg.

For the compound `CC1(CNc2ccc(OC(F)(F)F)cc2)Cn2cc([N+](=O)[O-])nc2O1` (stereo not given), the Stability entry in data set [10] is reported as “Unstable”.

`CC1(COc2ccc(-c3ccc(F)cc3)cc2)Cn2cc([N+](=O)[O-])nc2O1` (racemic) had a bioavailability in [1] of 63%. The figures for the remaining at 0.5 h, 1 µM in [11], in data set [12] and in data set [13] were 88%, 42% and 57%, respectively. Further, the exposure AUC(0-t) in data set [2] was found to be 480 ng·h/mL; in [5], 7580 ng·h/mL. The same compound registered a C0 in [3] of 300 ng/mL. For the same compound, the highest concentration (Cmax) in data set [4] is 700 ng/mL. In addition, in data set [6], the Vd was 7.5 L/kg. The half-life in data set [7] was 3.8 h. For the same compound, the time of peak concentration (Tmax) in data set [8] was found to be 6 h. Also, the clearance in data set [9] worked out at 28 mL/min/kg.

As for `C[C@]1(COc2ccc(N3CCC(Oc4ccc(OC(F)(F)F)cc4)CC3)cc2)Cn2cc([N+](=O)[O-])nc2O1`, in data set [14], the remaining at 1 h, 1 µM turned out to be 55%.

Turning to `C[C@]1(COc2ccc(OC(F)(F)F)cc2)Cn2cc([N+](=O)[O-])nc2O1`, the AUC(0-t) is 15800 ng·h/mL in [15] and 1390 ng·h/mL in [2]. Also, the bioavailability in data set [16] came to 91%. This compound also returned a C0 in data set [3] of 360 ng/mL. The Tmax in data set [17] was determined as 2 h. The peak concentration (Cmax) in [18] worked out at 1300 ng/mL. In addition, the Vd in data set [6] came out at 2.6 L/kg. The compound also gave a half-life in data set [7] of 2.7 h. The compound also came in with a clearance in [9] of 11 mL/min/kg.

Regarding `O=[N+]([O-])c1cn2c(n1)OC(COc1ccc(OC(F)(F)F)cc1)C2` (stereo not given), the bioavailability in data set [1] came out at 52%. Besides, the exposure AUC(0-t) in data set [2] was 1140 ng·h/mL; in data set [5] it was 14800 ng·h/mL. Also, in data set [3], the C0 was 610 ng/mL. In [4], this compound had a maximum concentration (Cmax) of 1800 ng/mL. The Vd in data set [6] stood at 2.2 L/kg. Also, the half-life in [7] was 3.2 h. Besides, the Tmax in [8] is 1 h. This compound gave a clearance in [9] of 13 mL/min/kg.

On to `CC1(CN2CCN(c3ccc(F)cc3)CC2)Cn2cc([N+](=O)[O-])nc2O1` (stereo not given), for which the results for the remaining at 1 h, 1 µM in [19] and in data set [20] were 14% and 49%, respectively.

As to `CC1(COc2ccc(C(F)(F)F)cn2)Cn2cc([N+](=O)[O-])nc2O1` (racemic), the remaining at 1 h, 1 µM in data set [19] came out at 69%; in data set [20], 84%. The Stability entry in data set [10] is reported as “Unstable”.
